# Reference: ChEMBL document CHEMBL4376862, “Synthesis and evaluation of novel chlorophyll a derivatives as potent photosensitizers for photodynamic therapy” (Eur J Med Chem, 2020)
# How the values were obtained:
# [1] = Therapeutic index, ratio of TC50 for human A549 cells under dark to IC50 for human A549 cells irradiated with 1 J/cm2 of 650 nanometer laser light; format: toxicity, cell-based; conditions: read-out: TI
# Outline: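 A549 cells (F-12K, 10% FBS, 37 °C, 5% CO2) seeded 24 h, then exposed to 0–10 photosensitizer for 24 h. Dark arm: MTT 48 h later. Light arm: 650 nm laser, 1 J/cm2 (25 mW/cm2, 40 s), then MTT. A570 viability relative to control, triplicate. Ratio = dark TC50 / irradiated IC50.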
# [2] = Induction of ROS generation in DMF solution assessed as slope of the photodegradation rate of DPBF at 2 uM followed by irradiation measured every 10 secs by spectrophotometric analysis; format: functional
# [3] = system: A549; assay: Phototoxicity in human A549 cells assessed as reduction in cell viability in presence of irradiation with laser light at 1 J/cm2 by fluorescence microscopic method relative to control; format: functional
# Outline: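 A549 cells were grown in F-12K with 10% FBS at 37 °C in 5% CO2. Cells were treated with photosensitizer and exposed to 650 nm laser at 0 or 1 J/cm2, with a laser-alone group. Viable cells were then stained with calcein (green) and nuclei with DAPI (blue), and imaged by fluorescence microscopy.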
# [4] = Drug uptake in BALB/c nude mouse xenografted with A549 cells assessed as drug level in tumor tissue at 0.3 mg/kg, iv measured upto 24 hrs by fluorescence assay; format: ADME, organism-based, Neoplasm; conditions: in vivo
# Outline: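 A549 tumor-bearing mice dosed via tail vein (1 mg/kg in methods; 0.3 mg/kg in text) at tumors ~150–170 mm3, n = 3; whole-body imaging 0–24 h; at 6 and 12 h mice killed, heart, liver, spleen, lung, kidney, brain, tumor imaged ex vivo, excitation 420 nm, emission 650 nm.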
# [5] = system: Cavia porcellus; assay: Phototoxicity in guinea pig assessed as change in auricles of left ear at 4.5 mg/kg, iv in presence of 10 mW/cm2 light irradiation for 10 mins measured after 1day of light irradiation by H and E staining based microscopic analysis; format: organism-based; conditions: in vivo
# [6] = system: A549; assay: Cytotoxicity against human A549 cells assessed as apoptotic lesions in absence of light by fluorescence microscopic method; format: cell-based
Drug uptake [4],SMILES,selectivity ratio [1],K [2],Activity [3],Activity [5],Activity [6]
Active,CCC1=C(C)c2cc3[nH]c(cc4nc(c5c6[nH]c(cc1n2)c(C)c6C(=O)C5)[C@@H](CCC(=O)NCC(=O)CCC(=O)O)[C@@H]4C)c(C)c3C(C)OCCO (some centres not stated),8.97,0.027 s⁻¹,34.15%,Non-Toxic,Non-Toxic
Active,CCCCOC(C)c1c(C)c2cc3nc(c4c5[nH]c(cc6nc(cc1[nH]2)C(C)=C6CC)c(C)c5C(=O)C4)[C@@H](CCC(=O)NCC(=O)CCC(=O)O)[C@@H]3C (some centres not stated),8.74,0.0313 s⁻¹,30.69%,Non-Toxic,Non-Toxic
